Compound activity from PubChem BioAssay.
Most compounds without a hit are left out; they make up all but 6.4% or so of the library.
MPTP inh – mitochondrial permeability transition pore inhibitors, primary screen, biochemical, isolated mouse mitochondria, absorbance. inhibition, % at 10 µM. 360,000 compounds, 1.4% hits. Ca2+ swelling absorbance, 30 min;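 active = inhibition of 50% or more, scaled per plate between neutral and stimulator controls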;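 also: 0% = DMSO wells given calcium and 100% = 1 mM EGTA wells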
NR3A LBD binder – binders of NR3A ligand-binding domain, primary screen, biophysical, differential scanning fluorimetry, uHTS | Glutamate receptor ionotropic, NMDA 3A (GRIN3A) ligand-binding domain | 340,000 compounds, 2.5% hits | Tm shift relative to glycine control, % at 25 µM | NR3A LBD differential scanning fluorimetry, Tm shift; 0% = protein alone, 100% = glycine-bound protein;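 active = melting temperature shift of at least 10% of the positive control shift, at one fixed dose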
EBV gp42 inh – Epstein-Barr virus gp42 inhibitors, primary screen, biochemical, uHTS, fluorescence polarization; Glycoprotein 42 (Epstein-Barr virus (strain AG876)), Q1HVG2; Fluorescence polarization binding assay, mP read-out; inhibition, % (tested at 21.74 µM); 220,000 compounds, 0.42% hits; in the data active = inhibition above about 50%
Target sequence (Q1HVG2 whole entry, looked up): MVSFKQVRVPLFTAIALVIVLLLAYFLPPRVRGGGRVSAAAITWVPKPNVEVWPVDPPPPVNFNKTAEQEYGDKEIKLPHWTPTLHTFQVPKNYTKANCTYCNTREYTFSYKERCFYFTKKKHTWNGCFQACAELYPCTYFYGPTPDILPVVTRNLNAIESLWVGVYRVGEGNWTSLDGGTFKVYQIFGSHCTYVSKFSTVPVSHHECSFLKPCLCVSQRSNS
WT yeast gro inh – growth inhibition of WT strain, primary screen, mitochondrial fusion inhibitor project, WT and mutant strains, chemical genetic; mitochondrial fusion phenotypic screen; inhibition, % at 10 µM; 190,000 compounds, 2.1% hits; in the data active = inhibition above about 58%; tested in S. cerevisiae
CHOP inhibitor – inhibitors of CHOP promoter induction, primary screen, cell-based, unfolded protein response, luciferase reporter; CHO-K1 CHOP-promoter luciferase, tunicamycin-induced, 15-18 h; inhibition, % at 10 µM; 220,000 compounds, 3.8% hits; AID 2732, 2010;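 active = compounds that reduced the stress-induced luciferase reporter signal by more than about 70% of percent inhibition, limit read from the data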;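 also: 0% = tunicamycin plus vehicle and 100% = wells without tunicamycin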
Tb MetRS inh – T. brucei MetRS inhibitors, primary screen, biochemical, luminescence | inhibition, % at 11.9 µM | 360,000 compounds, 0.4% hits | purified T. brucei MetRS, ATP depletion, Kinase-Glo luminescence | methionyl-tRNA synthetase (Trypanosoma brucei brucei) | AID 624268, 2012;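 active = inhibition above a per-plate cutoff of the control wells' mean inhibition plus 3 SD, cut at about 5.5% in these data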;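 also: 0% = DMSO wells median and 100% = median of wells with control inhibitor compound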
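assay system = parasite MetRS enzyme | timing = 15 min preincubation, 2 h reaction, all 25 °C | evaluation = percent inhibition relative to median high and low control wells | medium = HEPES buffer containing pyrophosphatase, BSA, spermine, DTT | compound = single dose, 11.9 µM final nominal, 0.9% final DMSO | detection = Kinase-Glo luminescence, ATP depletion format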
* = called active by the depositor; nt = no result shown.

SMILES | MPTP inh | NR3A LBD binder | EBV gp42 inh | WT yeast gro inh | CHOP inhibitor | Tb MetRS inh
COc1ccccc1C=NNc1ccc([N+](=O)[O-])cn1 | 0 | 2 | nt | nt | nt | 0
CCC(=O)NC(=S)Nc1ccc(NC(=O)COc2ccc(Cl)c(C)c2)cc1 | 0 | -2 | -12 | 10 | 8 | 0
Cc1cccc(-c2nsc(SCC(=O)N3CCCC3)n2)c1 | 0 | 0 | -3 | 17 | 0 | 0
O=C(CSc1nnnn1-c1ccccc1)NCc1cccs1 | -1 | -3 | -13 | 74* | 0 | -1
O=C(N/N=C/c1ccc(OC(F)F)cc1OC(F)F)NC1CCCCC1 | 3 | -28 | 12 | 45 | 91* | 1
O=C(Nc1cccc(NC(=O)c2cccc(F)c2)n1)c1cccc(F)c1 | 2 | 12* | nt | nt | nt | 0
O=C(NNC(=O)c1ccccc1O)c1ccc(NS(=O)(=O)c2ccc(F)c(F)c2)cc1 | 0 | -2 | nt | nt | nt | 0
O=S(=O)(c1ccc(F)cc1)N1CC2CCCN2c2ccc(C(F)(F)F)cc21 (configuration not stated) | 0 | -13 | -13 | 13 | 75* | 1
O=C(NCC(=O)N(c1cccc(F)c1)C(C(=O)NC1CCCC1)c1ccncc1)c1ccco1 (configuration not stated) | 0 | -3 | nt | nt | nt | 0
COc1ccc(OC)c(Nc2nc(-c3ccccc3O)nc3ccccc23)c1 | 2 | -3 | 1 | -9 | -2 | 0
N#Cc1ccc(-c2ccc(F)cc2)nc1Oc1ccccc1 | 5 | -9 | -17 | 54 | 8 | 0
CN(/N=C/c1ccc(Br)o1)C1=NS(=O)(=O)c2ccccc21 | -1 | 16* | -9 | -8 | 34 | 0
C=CCSc1nnc(NC(=O)COc2ccc3ccccc3c2)s1 | 3 | -6 | -14 | 86* | 57 | 0
CC(=O)c1cccc(NC(=O)/C=C/c2ccc([N+](=O)[O-])s2)c1 | 4 | 10* | -24 | -11 | 74* | 0
NNc1nc(-c2ccccc2)c2cc(Cl)ccc2n1 | 2 | -2 | 2 | nt | 10 | 2
Cc1cc2sc3ccccc3c(=O)c2c(C)c1O | 3 | -2 | -7 | 3 | 24 | 1
O=C(O)CN1C(=O)/C(=C\c2cc(Br)ccc2OCc2ccc(F)cc2)SC1=S | 4 | 29* | nt | nt | nt | 0
O=C1CCC(C(=O)N2CCN(c3cnccn3)CC2)CN1CCc1cccc(F)c1 (configuration not stated) | -1 | 0 | nt | nt | nt | 0
Cc1cccc(-c2noc(CCC(=O)NCc3ccco3)n2)c1 | -2 | -1 | -27 | -4 | 45 | 0
COc1ccc(N2C(=O)C(Cl)=C(Oc3cccc(OC)c3)C2=O)cc1 | 1 | -3 | -10 | 47 | 106* | -1
COc1ccccc1N1C(=O)C2C(C(=O)c3ccccc3)=NN(c3ccccc3)C2C1=O (configuration not stated) | 4 | 4 | 72* | nt | 3 | 0
CC1(C)CC(=O)C(C=NCC2CCNCC2)=C(O)C1 | -2 | 5 | -19 | 7 | 72* | -1
CC(=O)Nc1ccc(S(=O)(=O)Nc2nc3ccccc3nc2Nc2ccc(S(N)(=O)=O)cc2)cc1 | 1 | 27* | 14 | -12 | -13 | 1
CC(C)CC(=O)N1CCN(c2ccc(NC(=O)c3ccco3)cc2)CC1 | 1 | 13* | nt | nt | nt | 0
COc1ccc(OC)c(/C=N/N=C2\SCC(=O)N2Cc2ccco2)c1 | 2 | 2 | -5 | 5 | 21 | 0
CC(=O)c1sc(NC(=O)c2ccc(F)c(F)c2)nc1C | -2 | -2 | -9 | -2 | -17 | -1
Cc1cccc(NC(=S)N/N=C/c2cccn2Cc2ccc(F)cc2)c1 | 15 | 1 | -16 | 42 | 60 | 0
Cc1cccc(NC(=O)C(=O)NNC(=O)c2ccc(C(C)(C)C)cc2)c1 | 4 | -3 | nt | nt | nt | -1
CC(=O)Nc1cccc(C(=O)Nc2cccc3ncccc23)c1 | -1 | 0 | nt | nt | nt | 0
